Assay: Safety: treatment-emergent adverse events, NCI CTCAE v4.03
Assay type: in vivo, human (Chinese patients)
Procedure, shortened: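 Patients took oral test compound at 320 mg QD or 160 mg BID until progression or unacceptable toxicity. AEs were graded per NCI CTCAE v4.03, and treatment-emergent AEs were summarized. AEs of special interest included haemorrhage, atrial fibrillation/flutter, hypertension, second primary malignancies, tumour lysis syndrome, infections and cytopenias. Percentages use patients receiving ≥1 dose as the denominator.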

## C=CC(=O)N1CCC([C@@H]2CCNc3c(C(N)=O)c(-c4ccc(Oc5ccccc5)cc4)nn32)CC1 [zanubrutinib]
160 mg BID (n = 34)
  Anaemia, TEAE any grade: 12 (35.3) n (%)
  Anaemia, grade ≥ 3 TEAE: 4 (11.8) n (%)
  Atrial fibrillation/flutter, any grade TEAE of special interest: 0 (0.0) n (%)
  Cough, TEAE any grade: 5 (14.7) n (%)
  Cytopenias: Anaemia, any grade TEAE of special interest: 14 (41.2) n (%)
  Cytopenias: Neutropenia, any grade TEAE of special interest: 18 (52.9) n (%)
  Cytopenias: Thrombocytopenia, any grade TEAE of special interest: 9 (26.5) n (%)
  Haemorrhage, any grade TEAE of special interest: 11 (32.4) n (%)
  Hematuria, TEAE any grade: 6 (17.6) n (%)
  Hypertension, any grade TEAE of special interest: 0 (0.0) n (%)
  Hyperuricemia, TEAE any grade: 6 (17.6) n (%)
  Infections, any grade TEAE of special interest: 19 (55.9) n (%)
  Major haemorrhage, any grade TEAE of special interest: 1 (2.9) n (%)
  Neutropenia, grade ≥ 3 TEAE: 4 (11.8) n (%)
  Neutrophil count decreased, TEAE any grade: 17 (50.0) n (%)
  Neutrophil count decreased, grade ≥ 3 TEAE: 6 (17.6) n (%)
  Patients with ≥1 TEAE of special interest, any grade: 30 (88.2) n (%)
  Patients with ≥1 any‐grade TEAE: 33 (97.1) n (%)
  Patients with ≥1 grade 3 or higher TEAE: 18 (52.9) n (%)
  Platelet count decreased, TEAE any grade: 8 (23.5) n (%)
  Platelet count decreased, grade ≥ 3 TEAE: 1 (2.9) n (%)
  Pneumonia, TEAE any grade: 6 (17.6) n (%)
  Pneumonia, grade ≥ 3 TEAE: 3 (8.8) n (%)
  Rash, TEAE any grade: 8 (23.5) n (%)
  Second primary malignancies, any grade TEAE of special interest: 0 (0.0) n (%)
  Thrombocytopenia, grade ≥ 3 TEAE: 1 (2.9) n (%)
  Tumour lysis syndrome, any grade TEAE of special interest: 0 (0.0) n (%)
  Upper respiratory tract infection, TEAE any grade: 10 (29.4) n (%)
  Upper respiratory tract infection, grade ≥ 3 TEAE: 2 (5.9) n (%)
  Weight increased, TEAE any grade: 5 (14.7) n (%)
  White blood cell count decreased, TEAE any grade: 11 (32.4) n (%)
  White blood cell count decreased, grade ≥ 3 TEAE: 1 (2.9) n (%)
  White blood cell count increased, grade ≥ 3 TEAE: 2 (5.9) n (%)
320 mg QD (n = 10)
  Anaemia, TEAE any grade: 4 (40.0) n (%)
  Anaemia, grade ≥ 3 TEAE: 1 (10.0) n (%)
  Atrial fibrillation/flutter, any grade TEAE of special interest: 0 (0.0) n (%)
  Cough, TEAE any grade: 3 (30.0) n (%)
  Cytopenias: Anaemia, any grade TEAE of special interest: 4 (40.0) n (%)
  Cytopenias: Neutropenia, any grade TEAE of special interest: 7 (70.0) n (%)
  Cytopenias: Thrombocytopenia, any grade TEAE of special interest: 3 (30.0) n (%)
  Haemorrhage, any grade TEAE of special interest: 4 (40.0) n (%)
  Hematuria, TEAE any grade: 3 (30.0) n (%)
  Hypertension, any grade TEAE of special interest: 1 (10.0) n (%)
  Hyperuricemia, TEAE any grade: 3 (30.0) n (%)
  Infections, any grade TEAE of special interest: 7 (70.0) n (%)
  Major haemorrhage, any grade TEAE of special interest: 0 (0.0) n (%)
  Neutropenia, grade ≥ 3 TEAE: 0 (0.0) n (%)
  Neutrophil count decreased, TEAE any grade: 7 (70.0) n (%)
  Neutrophil count decreased, grade ≥ 3 TEAE: 5 (50.0) n (%)
  Patients with ≥1 TEAE of special interest, any grade: 10 (100.0) n (%)
  Patients with ≥1 any‐grade TEAE: 10 (100.0) n (%)
  Patients with ≥1 grade 3 or higher TEAE: 6 (60.0) n (%)
  Platelet count decreased, TEAE any grade: 2 (20.0) n (%)
  Platelet count decreased, grade ≥ 3 TEAE: 1 (10.0) n (%)

Source: article PMC9321909 (British Journal of Haematology, 2022)
